For experiment [1], the target named is T1, 5-hydroxytryptamine receptor 2C (Rattus norvegicus, UniProt P08909).
T1 sequence (P08909 whole entry): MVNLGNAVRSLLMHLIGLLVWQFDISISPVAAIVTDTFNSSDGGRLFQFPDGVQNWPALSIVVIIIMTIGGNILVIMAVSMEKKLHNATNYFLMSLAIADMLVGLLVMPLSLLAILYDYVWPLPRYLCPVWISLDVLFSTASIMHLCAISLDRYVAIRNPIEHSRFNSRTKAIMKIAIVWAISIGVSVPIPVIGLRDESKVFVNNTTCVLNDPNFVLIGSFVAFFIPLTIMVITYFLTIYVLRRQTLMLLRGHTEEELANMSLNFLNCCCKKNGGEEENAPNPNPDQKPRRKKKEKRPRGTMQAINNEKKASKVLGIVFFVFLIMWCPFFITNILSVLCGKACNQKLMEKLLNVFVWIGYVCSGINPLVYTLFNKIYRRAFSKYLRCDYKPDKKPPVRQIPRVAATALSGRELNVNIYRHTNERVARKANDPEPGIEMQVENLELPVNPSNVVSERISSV
Kind of experiment: Affinity was evaluated as inhibition constant for serotonin 5-hydroxytryptamine 2C receptor.

Experiment [2] can be described thus: Ratio between Ki values of D2 and S-2A receptors.
Experiment [3] addresses T2, 5-hydroxytryptamine receptor 2A (Rattus norvegicus, UniProt P14842). Kind of experiment: Affinity was evaluated as inhibition constant for serotonin 5-hydroxytryptamine 2A receptor.
For experiment [4], the target named is T3, D(2) dopamine receptor (Homo sapiens, UniProt P14416). Kind of experiment: Affinity was evaluated as inhibition constant for dopamine D-2 receptor.
T3 sequence (P14416 whole entry): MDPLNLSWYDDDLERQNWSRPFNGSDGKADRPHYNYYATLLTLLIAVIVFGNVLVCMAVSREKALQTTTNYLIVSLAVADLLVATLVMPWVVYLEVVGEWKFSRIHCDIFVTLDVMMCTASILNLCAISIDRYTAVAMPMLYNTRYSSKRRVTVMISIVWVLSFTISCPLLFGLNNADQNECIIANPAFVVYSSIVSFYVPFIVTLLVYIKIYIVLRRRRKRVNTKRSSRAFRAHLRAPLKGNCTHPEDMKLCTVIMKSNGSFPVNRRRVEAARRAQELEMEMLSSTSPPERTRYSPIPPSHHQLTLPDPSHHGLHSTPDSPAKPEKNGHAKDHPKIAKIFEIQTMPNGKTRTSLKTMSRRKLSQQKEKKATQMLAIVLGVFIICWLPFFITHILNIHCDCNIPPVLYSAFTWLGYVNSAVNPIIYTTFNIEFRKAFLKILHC
In experiment [5] the target is T4, D(4) dopamine receptor (Homo sapiens, UniProt P21917).
T4 sequence (P21917 whole entry): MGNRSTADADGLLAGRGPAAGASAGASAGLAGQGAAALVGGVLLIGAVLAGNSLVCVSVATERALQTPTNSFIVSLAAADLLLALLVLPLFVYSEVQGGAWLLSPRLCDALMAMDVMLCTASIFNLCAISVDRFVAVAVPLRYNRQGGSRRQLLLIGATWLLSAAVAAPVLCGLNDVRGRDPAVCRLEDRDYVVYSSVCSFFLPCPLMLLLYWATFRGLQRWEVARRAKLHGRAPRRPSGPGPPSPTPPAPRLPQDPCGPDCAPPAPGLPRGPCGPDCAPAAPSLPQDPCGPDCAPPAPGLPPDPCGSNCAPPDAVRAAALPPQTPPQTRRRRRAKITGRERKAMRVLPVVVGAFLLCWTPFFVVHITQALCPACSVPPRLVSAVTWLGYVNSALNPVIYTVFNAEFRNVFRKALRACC
The experiment can be described thus: Affinity was evaluated as inhibition constant for dopamine D-4 receptor.

Experiment [6] can be described thus: Ratio between Ki values of D2 and S-3 receptors.
Experiment [7] addresses T2, 5-hydroxytryptamine receptor 2A. Kind of experiment: Affinity was evaluated by inhibition of [125I]LSD binding to NIH 3T3 cells transfected with cloned rat 5-hydroxytryptamine 2A receptor. It counts as cell-based, NIH3T3. In outline:
(§1)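 Membranes from confluent GF-6 and P0 cell monolayers, homogenized in ice-cold 0.32 M sucrose, spun at 44 000g, stored at -80°C in 50 mM Tris-HCl pH 7.6. Triplicate tubes held 5 nM [125I]LSD (stock), test compound at 10^-9 to 10^-5 M final and 1–5 μg protein. Nonspecific binding was defined with 10 μM mesulergine.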

The target of experiment [8] is T3, D(2) dopamine receptor. Kind of experiment: Affinity was evaluated by inhibition of [3H]spiperone binding to COS cells transfected with human dopamine D-2(long) receptor. It counts as cell-based. A digest of the protocol:
(§2)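 Membranes from COS-7 cells transfected with human D-4 or D-2(long) receptor; [3H]spiperone binding inhibited in presence of sodium chloride. Ki averaged from two experiments.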

The target in experiment [9] is T4, D(4) dopamine receptor. Kind of experiment: Affinity was evaluated by inhibition of [3H]-spiperone binding to COS cells transfected with human dopamine D-4 receptor. It counts as cell-based. In outline:
as §2

The target in experiment [10] is T5, Serotonin 3 (5-HT3) receptor (Rattus norvegicus, UniProt P35563+Q9JJ16).
T5 sequence (P35563 whole entry): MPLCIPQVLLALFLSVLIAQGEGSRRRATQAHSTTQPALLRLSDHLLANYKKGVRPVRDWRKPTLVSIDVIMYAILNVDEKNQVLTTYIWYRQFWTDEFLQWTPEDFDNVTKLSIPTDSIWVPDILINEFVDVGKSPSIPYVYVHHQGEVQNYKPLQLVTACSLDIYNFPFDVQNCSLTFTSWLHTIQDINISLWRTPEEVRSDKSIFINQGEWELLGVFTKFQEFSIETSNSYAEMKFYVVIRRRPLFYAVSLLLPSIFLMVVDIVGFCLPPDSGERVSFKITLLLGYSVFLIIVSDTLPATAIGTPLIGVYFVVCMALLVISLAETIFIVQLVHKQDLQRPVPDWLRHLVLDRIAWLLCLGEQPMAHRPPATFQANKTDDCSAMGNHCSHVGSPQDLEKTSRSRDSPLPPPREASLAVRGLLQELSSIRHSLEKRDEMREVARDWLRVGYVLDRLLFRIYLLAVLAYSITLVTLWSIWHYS
T5 sequence (Q9JJ16 whole entry): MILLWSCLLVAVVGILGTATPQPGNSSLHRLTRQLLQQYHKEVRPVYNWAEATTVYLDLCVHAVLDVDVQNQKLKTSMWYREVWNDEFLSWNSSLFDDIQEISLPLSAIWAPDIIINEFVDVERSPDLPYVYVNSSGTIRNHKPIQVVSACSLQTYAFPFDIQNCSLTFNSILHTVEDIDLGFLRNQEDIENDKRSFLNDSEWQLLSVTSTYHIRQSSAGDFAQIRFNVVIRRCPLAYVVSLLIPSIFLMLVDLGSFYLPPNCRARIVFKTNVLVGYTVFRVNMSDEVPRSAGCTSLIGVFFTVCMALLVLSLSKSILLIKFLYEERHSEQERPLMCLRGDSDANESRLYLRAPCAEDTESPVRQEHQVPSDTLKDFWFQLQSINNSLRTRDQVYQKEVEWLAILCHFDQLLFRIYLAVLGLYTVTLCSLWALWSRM
Kind of experiment: Affinity was evaluated by inhibition of [3H]GR-65630 binding to NG108-15 cell transfected with cloned rat 5-hydroxytryptamine 3 receptor. It counts as cell-based.

The target in a further experiment is D(1A) dopamine receptor (Rattus norvegicus, UniProt P18901). The experiment can be described thus: Affinity was evaluated as inhibition constant for dopamine receptor D1 using [3H]-SCH- 23390 as radioligand.
Chain of D(1A) dopamine receptor (P18901 whole entry): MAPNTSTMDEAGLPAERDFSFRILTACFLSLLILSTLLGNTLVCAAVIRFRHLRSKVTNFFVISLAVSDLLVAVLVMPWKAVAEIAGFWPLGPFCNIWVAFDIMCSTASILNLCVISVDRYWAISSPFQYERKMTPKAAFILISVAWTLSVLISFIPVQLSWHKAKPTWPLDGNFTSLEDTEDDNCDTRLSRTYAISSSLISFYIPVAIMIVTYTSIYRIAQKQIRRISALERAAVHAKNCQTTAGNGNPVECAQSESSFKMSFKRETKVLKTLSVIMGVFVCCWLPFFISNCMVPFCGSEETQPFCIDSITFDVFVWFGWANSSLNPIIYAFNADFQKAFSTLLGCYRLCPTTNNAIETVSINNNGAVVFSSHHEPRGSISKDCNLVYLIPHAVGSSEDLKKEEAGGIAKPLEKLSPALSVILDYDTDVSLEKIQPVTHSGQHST
Experiment [11] concerns the target T1, 5-hydroxytryptamine receptor 2C. Kind of experiment: Affinity was evaluated by inhibition of [125I]LSD binding to NIH 3T3 cells transfected with cloned rat 5-hydroxytryptamine 2C receptor. It counts as cell-based, NIH3T3. A digest of the protocol:
as §1

The target in experiment [12] is T5, Serotonin 3 (5-HT3) receptor. Kind of experiment: Affinity was evaluated as inhibition constant for serotonin 5-hydroxytryptamine 3 receptor. It counts as protein-complex assay.

The term Ki denotes the dissociation constant of the complex between target and ligand, obtained from inhibition or displacement. Low readings indicate tighter binding, high ones weaker binding.

Several values for one entry are separate records, joined by “and”; a condition that tells them apart may be missing. Identical values can stand only once.

T2 sequence (P14842 whole entry): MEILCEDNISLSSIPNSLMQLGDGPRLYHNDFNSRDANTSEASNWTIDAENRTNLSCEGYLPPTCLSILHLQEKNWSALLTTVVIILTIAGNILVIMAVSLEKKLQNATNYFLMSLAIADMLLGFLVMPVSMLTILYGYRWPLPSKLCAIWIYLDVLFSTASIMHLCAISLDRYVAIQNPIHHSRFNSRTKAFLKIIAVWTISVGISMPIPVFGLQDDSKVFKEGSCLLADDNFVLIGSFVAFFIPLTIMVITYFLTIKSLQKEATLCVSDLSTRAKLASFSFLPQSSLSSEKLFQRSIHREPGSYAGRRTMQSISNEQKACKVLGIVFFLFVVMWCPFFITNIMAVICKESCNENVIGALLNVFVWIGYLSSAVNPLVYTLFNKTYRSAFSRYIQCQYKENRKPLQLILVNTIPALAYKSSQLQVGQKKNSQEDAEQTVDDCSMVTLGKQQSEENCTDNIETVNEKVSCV

With `CC1c2ccccc2C=C(C2=CCN(C)CC2)c2ccccc21` (racemic), the Ki in experiment [1] worked out at 89 nM; in experiment [3], 72 nM; at D(2) dopamine receptor [4], 680 nM; on D(4) dopamine receptor [5], 320 nM. Moreover, in experiment [2], the Ratio was 9.4.

As to `CC(C)=C1c2ccc(Cl)cc2C=C(N2CCN(C)CC2)c2ccccc21`, the values for the Ratio in experiment [6] and in [2] were 6.9 and 3, respectively. Also, the Ki in experiment [7] came out at 230 nM; on D(2) dopamine receptor [8] it was 690 nM; at D(4) dopamine receptor [9] it was 930 nM; in [10] it was 100 nM; at D(1A) dopamine receptor it was 98 nM; in [11], 370 nM.

As for `CN1CCN(C2=Cc3ccccc3Oc3ccccc32)CC1`, the Ratio turned out to be 0.51 in experiment [6] and 5 in experiment [2]. Moreover, the Ki in experiment [7] was determined as 4 nM; at D(2) dopamine receptor [8], 21 nM; at D(4) dopamine receptor [9], 2 nM; in experiment [10], 41 nM; in experiment [11], 6 nM.

`C=C1c2ccccc2C=C(C2=CCN(C)CC2)c2ccccc21`: the inhibition constant (Ki) in experiment [1] stood at 35 nM; in experiment [3], 30 nM; at D(2) dopamine receptor [4] it was 250 nM; on D(4) dopamine receptor [5] it was 330 nM. Besides, the Ratio in experiment [2] was 8.3.

As to `CN1CCN(C2=Cc3ccccc3Cc3ccc(Cl)cc32)CC1`, the inhibitory constant (Ki) in experiment [7] turned out to be 2 nM; in experiment [10], 49 nM; in experiment [11], 6 nM.

For the molecule `C=C1c2ccccc2C=C(N2CCN(C)CC2)c2ccccc21`, the results for the Ratio in experiment [6] and in experiment [2] were 1.8 and 5.2, respectively. In addition, the inhibition constant Ki in experiment [7] amounted to 11 nM; at D(2) dopamine receptor [8], 57 nM; on D(4) dopamine receptor [9], 47 nM; in [10], 31 nM; at D(1A) dopamine receptor it was 4.7 nM; in [11], 18 nM.

Consider `C[C@@H]1c2ccccc2C=C(C2=CCN(C)CC2)c2ccccc21`, for which the Ki in experiment [1] was determined as 70 nM; in [3], 74 nM; at D(2) dopamine receptor [4], 640 nM; on D(4) dopamine receptor [5] it was 190 nM. Further, the Ratio in [2] came out at 8.6.

As for `CN1CCN(C2=Nc3ccccc3Nc3ccc(Cl)cc32)CC1` [ISOCLOZAPINE], the Ki in experiment [12] worked out at 22 nM; on D(1A) dopamine receptor, 14 nM; at D(4) dopamine receptor [5], 16 nM.

For `CN1CCC(C2=Cc3cc(Cl)ccc3Cc3ccccc32)CC1`, the Ratio was 14 in experiment [6] and 200 in experiment [2]. In addition, the inhibitory constant (Ki) in experiment [1] stood at 3 nM; in experiment [12], 41 nM; in experiment [3], 3 nM; at D(2) dopamine receptor [4], 560 nM; at D(4) dopamine receptor [5], 2700 nM.

Consider `CC1CCN(C2=Cc3cc(Cl)ccc3Cc3ccccc32)CC1`, for which the Ratio in [6] and in experiment [2] was below 1 throughout. Also, the inhibition constant (Ki) in experiment [1] was above 1000 nM; in experiment [12] it was above 1000 nM; in experiment [3] it was above 1000 nM; at D(2) dopamine receptor [4], 1400 nM; at D(4) dopamine receptor [5], 1000 nM.

Regarding `CN1CCN(C2=Nc3cc(Cl)ccc3Oc3ccccc32)CC1` [ISOLOXAPINE], the Ki was determined as 11 nM in experiment [7], 23 nM at D(4) dopamine receptor [9], 39 nM in experiment [10] and 19 nM in experiment [11].

Consider `CC1c2ccccc2C=C(N2CCN(C)CC2)c2ccccc21` (stereo not given), for which the inhibition constant Ki in experiment [7] is 47 nM; on D(4) dopamine receptor [9] it was 12 nM; on D(1A) dopamine receptor it was 16 nM; in experiment [11] it was 36 nM.

As to `C[C@H]1c2ccccc2C=C(C2=CCN(C)CC2)c2ccccc21`, the Ki in experiment [1] worked out at 250 nM; in [3] it was 200 nM; on D(2) dopamine receptor [4] it was 730 nM; on D(4) dopamine receptor [5], 400 nM. Besides, the Ratio in [2] stood at 3.7.

For `CC(C)=C1c2ccccc2C=C(C2=CCN(C)CC2)c2ccccc21`, the Ki in [1] is 3300 nM and 830 nM and 1500 nM; in experiment [3] it was 2200 nM and 830 nM and 1200 nM; on D(2) dopamine receptor [4], 520 nM and 790 nM and 570 nM.

As for `CN1CCN(C2=Nc3cc(Cl)ccc3N(C)c3ccccc32)CC1`, the values for the Ratio in [6] and in experiment [2] were 28 and 7.9, respectively. The Ki in experiment [1] stood at 74 nM; in experiment [12], 40 nM; in [3], 140 nM; at D(2) dopamine receptor [4] it was 1100 nM; on D(4) dopamine receptor [5], 120 nM.

Take `CN1CCN(C2=Cc3cc(Cl)ccc3Cc3ccccc32)CC1`: the Ki came out at 3 nM in experiment [7], 2900 nM at D(4) dopamine receptor [9], 120 nM in experiment [10] and 7 nM in [11].

Take `CN1CCN(C2=Nc3ccccc3Nc3ccccc32)CC1`: the Ki in [1] was 84 nM; on D(2) dopamine receptor [4], 2500 nM; at D(1A) dopamine receptor, 200 nM; at D(4) dopamine receptor [5], 420 nM.

At D(4) dopamine receptor [9], `CN1CCN(C2=Nc3ccccc3Oc3ccc(Cl)cc32)CC1` [LOXAPINE] came in with a Ki of 4.9 nM.

Turning to `CN1CCN(C2=Cc3ccccc3Oc3ccc(Cl)cc32)CC1`, the Ratio in experiment [6] came out at 0.03; in experiment [2] it was 0.8. The inhibition constant Ki in experiment [7] was found to be 3 nM; at D(2) dopamine receptor [8], 2.5 nM; at D(4) dopamine receptor [9], 0.54 nM; in [10] it was 84 nM; in experiment [11], 3 nM.

For `C/C=C1/c2ccccc2C=C(N2CCN(C)CC2)c2ccccc21`, the Ratio in experiment [6] turned out to be 21; in experiment [2], 7.4. Also, the Ki came to 98 nM in experiment [7]; 730 nM on D(2) dopamine receptor [8]; 300 nM at D(4) dopamine receptor [9]; 35 nM in [10]; 68 nM at D(1A) dopamine receptor; 110 nM in experiment [11].

For the molecule `CN1CCN(C2=Cc3cc(Cl)ccc3Oc3ccccc32)CC1`, the figures for the Ratio in [6] and in [2] were 0.15 and 3, respectively. Further, the inhibition constant Ki is 3 nM in experiment [7]; 8.7 nM at D(2) dopamine receptor [8]; 0.9 nM on D(4) dopamine receptor [9]; 57 nM in experiment [10]; 6 nM in experiment [11].

Turning to `CC(C)=C1c2ccccc2C=C(N2CCN(C)CC2)c2ccccc21`, the Ratio in experiment [6] is 3.6; in [2], 1.2. Moreover, the inhibition constant (Ki) came out at 250 nM in [7]; 290 nM on D(2) dopamine receptor [8]; 2700 nM at D(4) dopamine receptor [9]; 81 nM in experiment [10]; 120 nM at D(1A) dopamine receptor; 390 nM in experiment [11].
